The values below come from publication PMC11052883 (Clinical Pharmacokinetics, 2024).

In one data set the test system is MRP2. The following applies: in vitro, cited from earlier work.
The conditions of data set [1]: MMAE given as brentuximab vedotin; cited from earlier work.
The test system of another data set is OCT1. The following applies: in vitro, clinically relevant concentrations; cited from earlier work.
Data set [2] in a line: Population PK analysis of five clinical studies. Type of data set: in vivo, human. The following applies: enfortumab vedotin 0.5–1.25 mg/kg.
For the next data set, the system named is OAT1. The following applies: in vitro, cited from earlier work.
Data set [3] concerns QTcF interval. Kind of data set: EV-102 concentration–QTcF analysis. Type of data set: in vivo, human. The following applies: patients, third dose of enfortumab vedotin 1.25 mg/kg.
Data set [4] concerns the target human ether-a-go-go–related (hERG) channel (Homo sapiens, UniProt Q12809). In words: hERG channel inhibition, whole-cell voltage clamp. Type of data set: cell-based. The procedure, abridged: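 In vitro hERG current by conventional whole-cell voltage clamp, with MMAE (free payload) tested at concentrations up to 100 μM. Half-maximal inhibitory concentration is estimated from the concentration–inhibition data. The comparator is the mean estimated maximum unbound plasma MMAE concentration in patients after a third 1.25 mg/kg dose, using an unbound fraction of 0.32.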

In a further data set the test system is OATP1B3. The following applies: in vitro, cited from earlier work.
Data set [5] can be described thus: Population PK: effect of mild hepatic impairment on model-predicted exposures. The following applies: mild hepatic impairment compared with normal hepatic function. Type of data set: in vivo, human.
In the next data set the test system is BSEP. The following applies: in vitro, clinically relevant concentrations; cited from earlier work.
Another data set relates to BCRP. The following applies: in vitro; cited from earlier work.
The subject of the next data set is P-glycoprotein (P-gp). The following applies: in vitro, cited from earlier work.
The next data set relates to OATP1B1. The following applies: in vitro, cited from earlier work.
For data set [6], the system named is plasma proteins. In words: MMAE protein binding in human plasma. The format is in vitro ADME. The following applies: used for unbound Cmax.
Data set [7] concerns QTcF interval. The following applies: cited from earlier work; for Cmax geometric mean: EV-102, after third dose, cycle 1 day 15, 1.25 mg/kg.
The test system of the next data set is CYP3A. The following applies: when administered as part of an ADC; cited from earlier work.
For data set [8], the system named is cytochrome P450 (CYP) 3A4. The following applies: background statement, no reference given; cited from earlier work.
For data set [9], the system named is plasma proteins. The following applies: 3H-MMAE, human plasma; cited from earlier work.
The subject of another data set is OAT3. The following applies: in vitro, cited from earlier work.
Another data set relates to OCT2. The following applies: in vitro, cited from earlier work.
Data set [10] can be described thus: Population PK: model-predicted exposures by race/ethnicity. The format is in vivo, human. The following applies: for difference in exposure, lower in Asian patients: cycle 1 AUC0–28d and Cmax, Asian vs non-Asian; for geometric least square mean ratios of Cmax, AUC0–28d and Ctrough lower in Japanese than non-Japanese patients: population PK model-simulated.
A short description of data set [11]: EV-201 clinical PK of ADC, TAb and free MMAE after enfortumab vedotin 1.25 mg/kg. The format is in vivo, human. The following applies: for AUCd0–14: cycle 1, dose 3, day 15, geometric mean (%CV).
In data set [12] the test system is mUC and other Nectin-4–expressing malignant solid tumors. In words: EV-101 phase I dose-escalation. The format is in vivo, human.
The nature of data set [13]: Adverse events in pooled enfortumab vedotin 1.25 mg/kg safety group. Type of data set: in vivo, human. The following applies: for patients with grade 3 or higher TRAEs / patients with serious TRAEs: 1.25 mg/kg safety analysis group; for patients with TRAE grade 3 or higher / patients with serious TRAE: 1.25 mg/kg. The method in brief:
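Pooled integrated safety dataset (N = 680) from the clinical development program. Patients received monotherapy at 1.25 mg/kg (maximum 125 mg) as a 30-min IV infusion on days 1, 8 and 15 of each 28-day cycle until progression or unacceptable toxicity. Treatment-emergent and treatment-related AEs, including serious events, were tabulated by subgroups of concomitant inhibitor use.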

Data set [14] relates to locally advanced or metastatic urothelial carcinoma. Kind of data set: EV-201. The format is in vivo, human. The following applies: upper three ADC Cavg exposure quartiles.
The test system is the same in data set [15]. In words: EV-301 phase III: exposure–response for overall survival. Type of data set: in vivo, human. The following applies: enfortumab vedotin range across ADC Cavg quartiles.
The test system of data set [16] is Nectin-4–expressing malignant solid tumors. Kind of data set: AGS-22M6E-11-1 phase I study. Type of data set: in vivo, human. The following applies: for median t½: observed concentrations. The method in brief:
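First-in-human study in which patients received an intravenous infusion every 3 weeks at 0.6 or 1.2 mg/kg. ADC is measured as antibody carrying any amount of conjugated MMAE. Median half-life is derived from observed ADC concentrations at each dose level. Safety, tolerability and clinical response are assessed per dose cohort.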

Setting [17] is: clinically relevant concentrations.

Several values for one entry are separate records, joined by “and”; a condition that tells them apart may be missing. Identical values can stand only once. Square brackets hold non-standard residues; d marks the D form. Peptide text beside a SMILES is read from it. * marks the point of attachment. Dolaproine = CO[C@@H]([C@@H]1CCCN1)[C@@H](C)C(=O)O; Dil = CC[C@H](C)[C@H](NC)[C@@H](CC(=O)O)OC; X1 = C[C@@H](N*)[C@@H](O)c1ccccc1; NMeV = CN[C@H](C(=O)O)C(C)C

human ether-a-go-go–related (hERG) channel, sequence (Q12809 whole entry): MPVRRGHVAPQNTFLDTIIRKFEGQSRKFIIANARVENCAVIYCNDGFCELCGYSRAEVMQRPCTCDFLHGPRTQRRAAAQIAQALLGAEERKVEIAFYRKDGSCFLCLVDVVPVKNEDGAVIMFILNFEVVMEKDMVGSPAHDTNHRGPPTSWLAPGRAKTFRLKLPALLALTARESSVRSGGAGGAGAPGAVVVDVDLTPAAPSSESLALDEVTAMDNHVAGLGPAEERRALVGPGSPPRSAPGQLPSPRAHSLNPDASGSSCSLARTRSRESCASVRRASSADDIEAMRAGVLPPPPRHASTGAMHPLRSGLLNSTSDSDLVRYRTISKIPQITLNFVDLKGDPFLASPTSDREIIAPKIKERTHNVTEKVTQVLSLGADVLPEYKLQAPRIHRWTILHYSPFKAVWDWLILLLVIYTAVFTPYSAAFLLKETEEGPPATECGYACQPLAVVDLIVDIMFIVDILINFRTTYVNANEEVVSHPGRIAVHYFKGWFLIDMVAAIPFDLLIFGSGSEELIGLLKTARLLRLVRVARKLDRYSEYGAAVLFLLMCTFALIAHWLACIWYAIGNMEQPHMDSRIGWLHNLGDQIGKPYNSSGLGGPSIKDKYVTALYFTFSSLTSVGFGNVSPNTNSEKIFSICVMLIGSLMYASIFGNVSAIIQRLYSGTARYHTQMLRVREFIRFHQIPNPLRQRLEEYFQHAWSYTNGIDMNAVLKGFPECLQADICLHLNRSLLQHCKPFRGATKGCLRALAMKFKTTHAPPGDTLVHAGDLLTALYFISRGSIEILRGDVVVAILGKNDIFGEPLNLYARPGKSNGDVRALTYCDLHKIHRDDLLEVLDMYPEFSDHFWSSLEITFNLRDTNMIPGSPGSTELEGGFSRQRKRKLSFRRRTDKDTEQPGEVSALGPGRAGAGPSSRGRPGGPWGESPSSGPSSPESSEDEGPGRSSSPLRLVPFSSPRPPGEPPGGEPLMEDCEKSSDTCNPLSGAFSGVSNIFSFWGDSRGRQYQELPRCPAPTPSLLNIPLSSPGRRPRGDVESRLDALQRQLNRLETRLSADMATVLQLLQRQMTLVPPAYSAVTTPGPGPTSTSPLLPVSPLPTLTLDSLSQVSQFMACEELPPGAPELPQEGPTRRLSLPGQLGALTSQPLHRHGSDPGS

As for `CC[C@H](C)[C@@H]([C@@H](CC(=O)N1CCC[C@H]1[C@H](OC)[C@@H](C)C(=O)N[C@H](C)[C@@H](O)c1ccccc1)OC)N(C)C(=O)[C@@H](NC(=O)[C@@H](NC)C(C)C)C(C)C` [MMAE, monomethyl auristatin E] (H-[NMeV]V[Dil][Dolaproine]-X1), in the data set on MRP2 (setting [17]), the “inhibitor of MRP2” value is “not an inhibitor”. For the same compound, in the data set on MRP2, the “substrate of MRP2” value is on record as “not a substrate”. In [1], the “share of excreted MMAE that was excreted in feces” value is “approximately 72%”; the “total MMAE administered excreted in feces and urine” value was “approximately 24%”. Moreover, in the data set with OCT1, the “inhibitor of OCT1” value is on record as “not an inhibitor”. In [2], this compound yielded a mean clearance of 2.11 L/h. For the same compound, the “inhibitor of OAT1” value in the data set with OAT1 (setting [17]) is given as “not an inhibitor”. In addition, the “substrate of OAT1” value in the data set on OAT1 is on record as “not a substrate”. Also, in the data set on QTcF interval [3], the “mean estimate of maximum unbound MMAE concentration” value was 0.002 μM and 1.26 ng/mL. The “IC50 estimate relative to mean maximum unbound MMAE concentration” value in data set [4] (100 μM vs 0.002 μM) was “approximately 50,000 fold”. In data set [4] (read-out: half maximal inhibitory concentration, concentrations up to 100 μM), the IC50 was over 100 µM. Also, the “inhibitor of OATP1B3” value with OATP1B3 (setting [17]) is recorded as “not an inhibitor”. In addition, the “substrate of OATP1B3” value in the data set on OATP1B3 is “not a substrate”. In addition, in data set [5], the “increase in AUC0–28d” value was 37% and the “increase in Cmax” value is 31%. Also, the “inhibitor of BSEP” value in the data set on BSEP was “not an inhibitor”. The “substrate of BCRP” value with BCRP is “not a substrate”. In the data set with P-glycoprotein (P-gp) (setting [17]), the “inhibitor of P-gp” value is “not an inhibitor”. Besides, the “substrate of P-gp” value with P-glycoprotein (P-gp) was “substrate”. For the same compound, in the data set with OATP1B1 (setting [17]), the “inhibitor of OATP1B1” value is “not an inhibitor”. Further, the “substrate of OATP1B1” value in the data set with OATP1B1 is “not a substrate”. The compound also had an unbound fraction in the data set with plasma proteins [6] of 0.32. Moreover, the Cmax geometric mean in the data set on QTcF interval [7] is reported as 3.94 ng/mL. The “Predicted dQTcF interval (population mean change in QTcF), mean (SE in table)” value with QTcF interval [7] (at geometric mean Cmax, 1.25 mg/kg) is -3.14 ms. In addition, the “inhibitor or inducer of CYP3A” value with CYP3A is “neither an inhibitor nor an inducer”. Moreover, the metabolizing enzyme entry in [8] is listed as “primarily metabolized by cytochrome P450 (CYP) 3A4”. Also, the “bound to plasma proteins” value in the data set with plasma proteins [9] is recorded as 67.9–82.2%. In the data set with OAT3 (setting [17]), the “inhibitor of OAT3” value is reported as “not an inhibitor”. In addition, the “substrate of OAT3” value in the data set with OAT3 is recorded as “not a substrate”. The “inhibitor of OCT2” value with OCT2 (setting [17]) is “not an inhibitor”. Besides, the “substrate of OCT2” value in the data set with OCT2 is listed as “not a substrate”. Moreover, in [10], the “difference in exposure, lower in Asian patients” value is given as under 11%; the “geometric least square mean ratios of Cmax, AUC0–28d and Ctrough lower in Japanese than non-Japanese patients” value was 2.7–11.6%. Further, in data set [11] (across cycles 1 and 2, enfortumab vedotin 1.25 mg/kg), the “Mean Cmax” value was in the range of 2.4 to 3.9 ng/mL. Also, the “time to peak concentration” value in [11] (after dosing of enfortumab vedotin 1.25 mg/kg) is 2 to 3 days. Moreover, in data set [11] (enfortumab vedotin 1.25 mg/kg), the “Cmax lower than that of ADC” value was “more than 1000 fold”.

For “Enfortumab vedotin: fully human anti–Nectin-4 IgG1 kappa monoclonal antibody conjugated to MMAE via a protease-cleavable maleimidocaproyl valine–citrulline linker”, in data set [2], the mean clearance was 0.11 L/h. In [12] (EV-101, 0.5–1.25 mg/kg), the maximum tolerated dose result is reported as “not identified”. Further, the “confirmed objective response rate [ORR]” value in data set [12] (EV-101, 1.25-mg/kg dose level) is given as 42.9%. Also, in [13] (mild CYP3A inhibitors), the “patients with grade 3 or higher TRAEs” value turned out to be 51.1% and the “patients with serious TRAEs” value turned out to be 20.7%. For the same compound, in data set [13] (moderate CYP3A inhibitors), the “patients with grade 3 or higher TRAEs” value is 61.8% and the “patients with serious TRAEs” value was 28.7%. Besides, in [13] (not receiving CYP3A inhibitors), the “patients with grade 3 or higher TRAEs” value worked out at 41.5% and the “patients with serious TRAEs” value is given as 14.4%. Further, in data set [13] (not receiving P-gp inhibitors), the “patients with TRAE grade 3 or higher” value is on record as 33.3% and the “patients with serious TRAE” value is 10.0%. For the same compound, in data set [13] (receiving P-gp inhibitors), the “patients with TRAE grade 3 or higher” value was 56.8% and the “patients with serious TRAE” value turned out to be 24.3%. Moreover, the “ORR (complete and partial responses)” value in data set [14] is listed as 55–64%. Also, in data set [15], the “median OS” value is listed as 11.0–15.2 months. In the data set on QTcF interval [7] (EV-102, 1.0 or 1.25 mg/kg), the QT prolongation result is recorded as “No clinically meaningful QT prolongation was observed” and the “slope estimate, dQTcF vs concentration” value is 0.539 ms/(μg/mL). Further, in the data set with QTcF interval [7], the Cmax geometric mean is 20100 ng/mL. In addition, the clinical response result in [16] (0.6 mg/kg and 1.2 mg/kg every 3 weeks) is on record as “clinical response was not observed”. Also, in data set [16] (1.2 mg/kg intravenous dose), the “median t½” value was 2.39 days. Also, the “median t½” value in [16] (0.6-mg/kg dose) amounted to 1.65 days. Also, in data set [10], the “difference in exposure, lower in Asian patients” value was under 11%; the “geometric least square mean ratios of Cmax, AUC0–28d and Ctrough lower in Japanese than non-Japanese patients” value was 2.7–11.6%. Besides, the “AUCd0–14” value in data set [11] (listed as ADC) came to 34.7 µg·days/mL.

Consider “TAb: analyte: fully conjugated, partially conjugated, and unconjugated antibody after enfortumab vedotin administration”, for which the “geometric mean ratio (GMR) of accumulation” value in data set [11] (after repeat enfortumab vedotin dosing) was 1.1. In addition, the “AUCd0–14” value in data set [11] worked out at 98.1 µg·days/mL. Moreover, the “average Ctrough, TAb relative to ADC” value in [11] (end of cycle 1) was “approximately 5.5 fold”.
